Experimental data as given in ChEMBL document CHEMBL1124186, “Synthesis and evaluation of tylosin-related macrolides modified at the aldehyde function: a new series of orally effective antibiotics” (1988).
In brackets after ≈: the same amount, converted by molar mass.

Key:
[1] = tested on: Bacteroides fragilis; assay: In vitro antimicrobial activity against anaerobic bacteria bacteroides fragilis 111; type: functional
[2] = tested on: Bacteroides fragilis; assay: In vitro antimicrobial activity against anaerobic bacteria bacteroides fragilis 1877; type: functional
[3] = tested on: Bacteroides fragilis; assay: In vitro antimicrobial activity against anaerobic bacteria bacteroides fragilis 1936B,; type: functional
[4] = tested on: Eikenella corrodens; assay: In vitro antimicrobial activity against anaerobic bacteria bacteroides corrodens 1874; type: functional
[5] = tested on: Phocaeicola vulgatus; assay: In vitro antimicrobial activity against anaerobic bacteria bacteroides vulgatus 1211; type: functional
[6] = tested on: Prevotella melaninogenica; assay: In vitro antimicrobial activity against anaerobic bacteria bacteroides melaninogenicus 1856,; type: functional
[7] = tested on: Bacteroides thetaiotaomicron; assay: In vitro antimicrobial activity against anaerobic bacteria bacteroides thetaiotaomicron 1438; type: functional
[8] = tested on: Clostridioides difficile; assay: In vitro antimicrobial activity against anaerobic bacteria Clostridium difficile 2994; type: functional
[9] = tested on: Clostridium perfringens; assay: In vitro antimicrobial activity against anaerobic bacteria clostridium perfringens 81,; type: functional
[10] = tested on: Clostridium septicum; assay: In vitro antimicrobial activity against anaerobic bacteria clostridium septicum 1128; type: functional
[11] = tested on: Chlamydia trachomatis; assay: In vitro antimicrobial activity against chlamydia trachomatis.; type: functional
[12] = tested on: Collinsella aerofaciens; assay: In vitro antimicrobial activity against anaerobic bacteria aerofaciens 1235; type: functional
[13] = tested on: Fusobacterium; assay: In vitro antimicrobial activity against anaerobic bacteria fusobacterium symbiosum 1470; type: functional
[14] = tested on: Haemophilus influenzae; assay: In vitro antimicrobial activity against aerobic bacteria Haemophilus influenzae 76; type: functional
[15] = tested on: Haemophilus influenzae; assay: In vitro antimicrobial activity against aerobic bacteria Haemophilus influenzae MX366,; type: functional
[16] = tested on: Haemophilus influenzae; assay: In vitro antimicrobial activity against Haemophilus influenzae.; type: functional
[17] = tested on: Haemophilus parainfluenzae; assay: In vitro antimicrobial activity against aerobic bacteria Haemophilus parainfluenzae 9796; type: functional
[18] = tested on: Mus musculus; assay: Peripheral plasma levels in mice after oral administration of 50 mg/kg dose for 2 hr; type: functional, organism-based; parameters: dose 50 mg/kg
Summary of the method: (§1)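 Mice were given the compound orally and sampled for peripheral plasma at each time point. Plasma was assayed microbiologically against Micrococcus luteus seeded in Antibiotic Medium 1. Inhibition zone sizes were read, and concentrations were calculated from each compound's own standard curve. Each value is the mean of five mice per time point.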

[19] = tested on: Mus musculus; assay: Peripheral plasma levels in mice after oral administration of 50 mg/kg dose for 4 hr; type: functional, organism-based; parameters: dose 50 mg/kg; summary of the method: as §1
[20] = tested on: Mus musculus; assay: Peripheral plasma levels in mice after oral administration of 100 mg/kg dose for 4 hr; type: functional, organism-based; parameters: dose 100 mg/kg; summary of the method: as §1
[21] = tested on: Mus musculus; assay: Peripheral plasma levels in mice after oral administration of 50 mg/kg dose for 0.25 hr; type: functional, organism-based; parameters: dose 50 mg/kg; summary of the method: as §1
[22] = tested on: Mus musculus; assay: Peripheral plasma levels in mice after oral administration of 100 mg/kg dose for 0.25 hr; type: functional, organism-based; parameters: dose 100 mg/kg; summary of the method: as §1
[23] = tested on: Mus musculus; assay: Peripheral plasma levels in mice after oral administration of 100 mg/kg dose for 0.5 hr; type: functional, organism-based; parameters: dose 100 mg/kg; summary of the method: as §1
[24] = tested on: Mus musculus; assay: Peripheral plasma levels in mice after oral administration of 100 mg/kg dose for 1 hr; type: functional, organism-based; parameters: dose 100 mg/kg; summary of the method: as §1
[25] = tested on: Mus musculus; assay: Peripheral plasma levels in mice after oral administration of 100 mg/kg dose for 2 hr; type: functional, organism-based; parameters: dose 100 mg/kg; summary of the method: as §1
[26] = tested on: Mus musculus; assay: Peripheral plasma levels in mice after oral administration of 50 mg/kg dose for 1 hr; type: functional, organism-based; parameters: dose 50 mg/kg; summary of the method: as §1
[27] = In vitro antimicrobial activity against anaerobic bacteria peptostreptococcus intermedius 1264; type: functional
[28] = tested on: Peptoniphilus asaccharolyticus; assay: In vitro antimicrobial activity against anaerobic bacteria peptococcus asaccharolyticus 1302; type: functional
[29] = tested on: Anaerococcus prevotii; assay: In vitro antimicrobial activity against anaerobic bacteria peptococcus prevoti 1281; type: functional
[30] = tested on: Cutibacterium acnes; assay: In vitro antimicrobial activity against anaerobic bacteria propionibacterium acnes 79; type: functional
[31] = tested on: Streptococcus; assay: In vitro antimicrobial activity against aerobic bacteria Streptococcus B 14; type: functional
[32] = tested on: Streptococcus; assay: In vitro antimicrobial activity against aerobic bacteria Streptococcus D 8043; type: functional
[33] = tested on: Streptococcus; assay: In vitro antimicrobial activity against aerobic bacteria Streptococcus D 9960; type: functional
[34] = tested on: Staphylococcus epidermidis; assay: In vitro antimicrobial activity against aerobic bacteria Streptococcus epi 270; type: functional
[35] = tested on: Staphylococcus aureus; assay: In vitro antimicrobial activity against Staphylococcus aureus X1; type: functional
[36] = tested on: Staphylococcus aureus; assay: In vitro antimicrobial activity against aerobic bacteria Staphylococcus aureus 513E; type: functional
[37] = tested on: Staphylococcus aureus; assay: In vitro antimicrobial activity against aerobic bacteria Staphylococcus aureus V140,; type: functional
[38] = tested on: Staphylococcus aureus; assay: In vitro antimicrobial activity against aerobic bacteria Staphylococcus aureus V41; type: functional
[39] = tested on: Staphylococcus aureus; assay: In vitro antimicrobial activity against aerobic bacteria Staphylococcus aureus X400; type: functional
[40] = tested on: Streptococcus pneumoniae; assay: In vivo effective dose against experimental infections in mice Streptococcus pneumoniae administered sc; type: functional
[41] = tested on: Streptococcus pneumoniae; assay: In vivo effective dose against experimental infections in mice Streptococcus pneumoniae park when administered orally; type: functional; settings: po
[42] = tested on: Streptococcus pneumoniae; assay: In vitro antimicrobial activity against aerobic bacteria Streptococcus pneumoniae B1-438; type: functional, streptococcus pneum
[43] = tested on: Staphylococcus epidermidis; assay: In vitro antimicrobial activity against Staphylococcus epidermidis EPI1; type: functional
[44] = tested on: Staphylococcus epidermidis; assay: In vitro antimicrobial activity against aerobic bacteria Streptococcus epi 222; type: functional
[45] = tested on: Enterococcus faecium; assay: In vitro antimicrobial activity against Streptococcus faecium X66; type: functional, streptococcus fae-cium
[46] = tested on: Streptococcus; assay: In vitro antimicrobial activity against aerobic bacteria Streptococcus B 5; type: functional
[47] = tested on: Staphylococcus aureus; assay: In vitro antimicrobial activity against aerobic bacteria Staphylococcus aureus V135; type: functional
[48] = tested on: Haemophilus influenzae; assay: In vitro antimicrobial activity against aerobic bacteria Haemophilus influenzae 465; type: functional
[49] = tested on: Prevotella melaninogenica; assay: In vitro antimicrobial activity against anaerobic bacteria bacteroides melaninogenicus 2736; type: functional
[50] = tested on: Fusobacterium necrophorum; assay: In vitro antimicrobial activity against anaerobic bacteria usobacterium necrophorum 6054A; type: functional
[51] = tested on: Mus musculus; assay: Peripheral plasma levels in mice after oral administration of 50 mg/kg dose for 0.5 hr; type: functional, organism-based; parameters: dose 50 mg/kg; summary of the method: as §1
[52] = tested on: Streptococcus; assay: In vitro antimicrobial activity against aerobic bacteria Streptococcus D 2041; type: functional
[53] = tested on: Peptostreptococcus anaerobius; assay: In vitro antimicrobial activity against anaerobic bacteria eubacterium peptostreptococcus anaerobius 1428,; type: functional

SMILES: CC[C@H]1OC(=O)C[C@@H](O)[C@H](C)[C@@H](O[C@@H]2O[C@H](C)[C@@H](O)[C@H](N(C)C)[C@H]2O)[C@@H](CCOc2ccc(C(=O)c3ccccc3)cc2)C[C@@H](C)C(=O)/C=C/C(C)=C/[C@@H]1CO[C@@H]1O[C@H](C)[C@@H](O)[C@@H](OC)[C@H]1OC
- MIC [1]: 2 µg/mL (≈ 2.1 µM)
- MIC [2]: 2 µg/mL (≈ 2.1 µM)
- MIC [3]: 4 µg/mL (≈ 4.19 µM)
- MIC [4]: 2 µg/mL (≈ 2.1 µM)
- MIC [5]: < 0.5 µg/mL
- MIC [6]: < 0.5 µg/mL
- MIC [7]: 4 µg/mL (≈ 4.19 µM)
- MIC [8]: < 0.5 µg/mL
- MIC [9]: < 0.5 µg/mL
- MIC [10]: < 0.5 µg/mL
- MIC [11]: > 2 µg/mL
- MIC [12]: < 0.5 µg/mL
- MIC [13]: 2 µg/mL (≈ 2.1 µM)
- MIC [14]: 16 µg/mL (≈ 16.8 µM)
- MIC [15]: 16 µg/mL (≈ 16.8 µM)
- MIC [16]: 16 µg/mL (≈ 16.8 µM)
- MIC [17]: 32 µg/mL (≈ 33.5 µM)
- Concentration [18]: 1.8 µg/mL
- Concentration [19]: 0.8 µg/mL
- Concentration [20]: 1.2 µg/mL
- Concentration [21]: 0.1 µg/mL
- Concentration [22]: 1.3 µg/mL
- Concentration [23]: 1.1 µg/mL
- Concentration [24]: 2.3 µg/mL
- Concentration [25]: 2 µg/mL
- Concentration [26]: 0.1 µg/mL
- MIC [27]: < 0.5 µg/mL
- MIC [28]: < 0.5 µg/mL
- MIC [29]: 2 µg/mL (≈ 2.1 µM)
- MIC [30]: < 0.5 µg/mL
- MIC [31]: 1 µg/mL (≈ 1.05 µM)
- MIC [32]: 0.25 µg/mL (≈ 0.262 µM)
- MIC [33]: 0.5 µg/mL (≈ 0.524 µM)
- MIC [34]: > 128 µg/mL
- MIC [35]: 0.25 µg/mL (≈ 0.262 µM)
- MIC [36]: 0.25 µg/mL (≈ 0.262 µM)
- MIC [37]: 0.5 µg/mL (≈ 0.524 µM)
- MIC [38]: 0.25 µg/mL (≈ 0.262 µM)
- MIC [39]: 0.25 µg/mL (≈ 0.262 µM)
- ED50 [40]: > 20 mg/kg
- ED50 [41]: > 50 mg/kg
- MIC [42]: 128 µg/mL (≈ 134 µM)
- MIC [43]: 0.25 µg/mL (≈ 0.262 µM)
- MIC [44]: 0.12 µg/mL (≈ 0.126 µM)
- MIC [45]: 0.25 µg/mL (≈ 0.262 µM)
- MIC [46]: 1 µg/mL (≈ 1.05 µM)
- MIC [47]: 0.5 µg/mL (≈ 0.524 µM)
- MIC [48]: 32 µg/mL (≈ 33.5 µM)
- MIC [49]: 2 µg/mL (≈ 2.1 µM)
- MIC [50]: 4 µg/mL (≈ 4.19 µM)
- Concentration [51]: 0.4 µg/mL
- MIC [52]: 0.5 µg/mL (≈ 0.524 µM)
- MIC [53]: < 0.5 µg/mL
